Consider one compound from ChEMBL document CHEMBL1123254, “Dopamine receptor modulation by Pro-Leu-Gly-NH2 analogues possessing cyclic amino acid residues at the C-terminal position” (J Med Chem, 1986).

The species entered for assay [1] is Bos taurus. The experiment in a line: Enhancement of [3H]ADTN to dopamine receptors at concentration of 100 nM. Put shortly: (§1)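 Bovine caudate homogenized in 50 mM Tris-HCl pH 7.7 and spun twice at 40000 g. Pellet taken up in 50 mM Tris pH 7.1 with 0.1% ascorbic acid, 120 mM NaCl, 5 mM KCl, 2 mM CaCl2 and 10 μM pargyline. 0.4-0.6 mg protein incubated with 8 nM [3H]ADTN ± peptide (1, 10 or 100 nM), triplicate, 37 °C. Bound ligand collected by GF/B filtration and counted by scintillation.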

The species entered for assay [2] is Bos taurus. The assay can be described thus: Enhancement of [3H]ADTN to dopamine receptors at concentration of 10 nM. The essentials:
as §1

The species entered for assay [3] is Bos taurus. The experiment in a line: Enhancement of [3H]-ADTN to dopamine receptors at concentration of 1 nM. Put shortly:
as §1

Where a SMILES comes first, the peptide text is derived from it.

For `CC(C)C[C@H](NC(=O)[C@@H]1CCCN1)C(=O)NCC(N)=O` (H-Pro-Leu-Gly-NH2), the results for the Enhancement in the assay filed under Bos taurus [1], in the assay listed under Bos taurus [2] and in the assay filed under Bos taurus [3] were 46.2%, 28% and 16%, respectively.
